Screens from PubChem BioAssay.
KCNK9 block – KCNK9 potassium channel inhibitors, primary screen, HEK293 cells, thallium flux; Potassium channel subfamily K member 9 (Homo sapiens), Q9NPC2; FluxOR thallium flux fluorescence; stronger effect = lower value; B-score at 10 µM; 1.2% of 310,000 active; AID 488922, 2010;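 active = ratio B-score over 3 SD below the library mean, with starting fluorescence within 5 SD of its mean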;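 also: negative B-score means less thallium flux so channel inhibition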
Target sequence (Q9NPC2 whole entry, looked up): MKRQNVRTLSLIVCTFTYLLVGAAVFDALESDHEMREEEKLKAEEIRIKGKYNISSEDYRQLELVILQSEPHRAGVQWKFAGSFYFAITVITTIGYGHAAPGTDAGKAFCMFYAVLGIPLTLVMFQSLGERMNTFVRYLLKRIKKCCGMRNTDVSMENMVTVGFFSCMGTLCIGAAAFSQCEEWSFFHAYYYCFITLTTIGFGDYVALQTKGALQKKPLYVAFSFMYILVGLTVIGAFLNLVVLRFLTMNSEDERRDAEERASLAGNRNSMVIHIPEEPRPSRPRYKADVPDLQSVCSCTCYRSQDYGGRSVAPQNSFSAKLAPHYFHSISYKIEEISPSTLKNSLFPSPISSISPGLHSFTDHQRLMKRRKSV
KCNQ1 inh – inhibitors of human KCNQ1 channel, primary screen, cell-based, thallium flux, high-throughput; Potassium voltage-gated channel subfamily KQT member 1 (Homo sapiens), P51787; CHO-K1 KCNQ1, FluxOR thallium flux fluorescence; stronger effect = higher value; B-score at 10 µM; 1.3% of 310,000 active;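 active = compounds whose thallium flux B-score, printed positive for inhibition, exceeds three library SD while starting fluorescence stays within three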;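 also: channel opened by potassium depolarization with thallium stimulus after 20 min compound exposure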
hERG rescue – hERG rescue from dofetilide block, primary screen, cell-based, CHO-hERG, FluxOR thallium flux, dofetilide IC70. Voltage-gated inwardly rectifying potassium channel KCNH2 (Homo sapiens), Q12809. dofetilide IC70 present. activation (rescue from dofetilide block), less the hit threshold, % at 10 µM. 0.51% of 310,000 active. AID 1511, 2009;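 active = activation above the mean of controls blocked by dofetilide plus 5 SD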;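 also: thallium influx through hERG after potassium depolarization seen as dye fluorescence rise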
KCNK3 block – human KCNK3 channel inhibitors, primary screen, CHO cells, FluxOR thallium flux, B-score; FluxOR fluorescence; stronger effect = lower value; B-score at 10 µM; 0.84% of 340,000 active;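 active = B-score under library mean minus 4 SD, starting fluorescence ratio at most library mean plus 5 SD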;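 also: more negative B-score means stronger inhibition of thallium flux through KCNK3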
KCNQ1 pot – potentiators or activators of KCNQ1 channel, primary screen, cell-based, thallium flux, high-throughput | Potassium voltage-gated channel subfamily KQT member 1 (Homo sapiens), P51787 | CHO-K1 KCNQ1, thallium flux FluxOR fluorescence; stronger effect = higher value | B-score at 10 µM | 0.35% of 310,000 active;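 active = fluorescence ratio B-score, a plate-corrected score, at least three library SD, with initial intensity B-score within 5 SD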
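System: CHO-K1 cells stably expressing KCNQ1 / Medium: assay buffer for compound exposure, DMSO matched across wells / Reagent: thallium- and potassium-containing depolarizing buffer / Compound: one concentration, matched DMSO / Incubation: 20 min compound pretreatment at room temperature / Measured by: kinetic FluxOR fluorescence, 10 s baseline plus 110 s post-stimulus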
An asterisk follows results filed as active; i = inactive; · = not tested or not shown. The list is not random: actives were taken first. Their share in the collection is about 3.1%.

SMILES	KCNK9 block	KCNQ1 inh	hERG rescue	KCNK3 block	KCNQ1 pot
C=CCNC(=S)Nc1sc2c(c1C(=O)OCC)CC(C)(CC)OC2 (stereo unspecified)	i	i	9.4*	i	22*
O=C(CCn1c(=O)c2sccc2n(CC(=O)OCc2ccccc2)c1=O)NCc1ccco1	i	i	-25	i	i
CC1(c2ccccc2)NC(=O)N(CC(=O)Nc2ccc(S(=O)(=O)NC3=NCCCCC3)cc2)C1=O (stereo unspecified)	·	·	·	i	·
CC(C)Oc1ccc(Nc2ncnc3ccccc23)cc1	i	i	-9	i	i
CC1=C([N+](=O)[O-])C(c2ccccc2)C2=C(N1)c1ccccc1C2=O (stereo unspecified)	i	i	-15	i	i
Cc1ccc2c(CC(=O)N3CCN(S(=O)(=O)c4ccccc4)CC3)coc2c1	·	·	·	i	·
COc1ccccc1N1N=C(c2ccc([N+](=O)[O-])cc2)CC1c1ccccc1 (stereo unspecified)	i	12*	-14	i	i
COc1cccc(CC2(CO)CCN(S(=O)(=O)c3ccc(OC)cc3OC)CC2)c1	i	i	-3	i	i
COc1ccccc1-c1nnc(SCC(=O)Nc2nc(-c3ccccc3)cs2)n1C	i	i	6.1*	i	i
Cc1cc(C)c2[nH]c(=O)c(CN(Cc3ccc4c(c3)OCO4)Cc3nnnn3C3CCCC3)cc2c1	-13*	i	-14	i	i
CC(C)c1ccccc1-n1c(SCC(=O)N2CCc3ccccc3C2)nc2ccccc2c1=O	i	9*	-11	i	i
COC(=O)c1ccccc1NC(=S)N(Cc1ccc2c(c1)OCO2)Cc1cc2ccc(C)cc2[nH]c1=O	i	6*	-7	i	i
CCOc1ccc(CNCCN2CCCC2)cc1	i	7*	-9	i	i
Cc1cc(C)c2sc(NNC(=O)c3ccc(S(=O)(=O)N4CCc5ccccc5C4)cc3)nc2c1	i	7*	-6	i	i
C[C@@H](C(=O)O)[C@H]1C[C@]1(C)[C@H](NC(=O)OCc1ccccc1)c1ccccc1	i	i	-7	i	i
CCc1ccccc1NC(=O)CNC(=O)CSC(=S)N1CCCC1	·	·	·	i	·
CNC(=O)N(O)C1N(/N=C/c2ccc(N(C)C)cc2)C(=S)SC1(C)C (stereo unspecified)	i	i	-13	i	i
CCOC(=O)c1ccc(N2CCN(c3cc(C)ccc3C)CC2)c(N)c1	-6.8*	i	-7	i	i
Cc1nn(C)c(C(=O)NC(=S)Nc2ccccc2Br)c1Cl	i	i	17*	i	22*
Cc1ccc(NC(=O)CCS(=O)(=O)c2ccc3c(c2)NC(=O)C(C)S3)nc1 (stereo unspecified)	i	i	-3	i	i
COc1ccc(C(=O)COC(=O)C2CCN(c3ccc(C(F)(F)F)cn3)CC2)c(OC)c1	·	·	·	i	·
Cc1ccc(C(=O)NC(C)c2ccc(F)cc2)cc1 (stereo unspecified)	i	i	-4	i	i
Cc1ccc(-c2noc(N=O)c2NO)cc1	-7.1*	i	-17	i	i
CCN(CC)c1ccc2c(-c3ccc(S(=O)(=O)O)cc3S(=O)(=O)[O-])c3ccc(=[N+](CC)CC)cc-3oc2c1	i	25*	-41	i	i
O=C(Cn1ccc2ccccc2c1=O)NCC(=O)N1CCN(c2ccccc2F)CC1	i	i	-10	i	i
SMILES	KCNK9 block	KCNQ1 inh	hERG rescue	KCNK3 block	KCNQ1 pot
c1ccc2c(c1)oc1c(N3CCN(Cc4ccc5c(c4)OCO5)CC3)ncnc12	i	i	-17	-9.5*	i
CCCC(=O)Nc1ccc(C(=O)Nc2cc(C(F)(F)F)ccc2Cl)cc1	i	i	-5	i	i
COC(=O)Nc1nn(-c2ccc(OC)cc2)c(=O)c(C#N)c1C	i	i	5.5*	i	i
Nc1cccc2c1C(=O)N(C(=O)/C=C/c1ccc(F)cc1)C2=O	i	i	-13	i	i
COc1cc2c(cc1OC)C(C)N(C(=O)[C@@H](NC(=O)c1ccccc1)C(C)C)CC2 (stereo partly specified)	i	i	-3	i	i
CCCCCCCCCc1nc2sc3c(c2c(=O)n1NC(=O)c1ccccc1[N+](=O)[O-])CC(C)(C)OC3	i	8*	-9	i	i
Cc1cc(NS(=O)(=O)c2ccc(NC(=O)Nc3cccc(C(F)(F)F)c3)cc2)no1	i	6*	-12	i	i
O=C(Nc1ccc(F)cc1)Nc1cccnc1	i	i	-9	i	i
Cc1cc(C)c(OCC(=O)N2CC=C(c3ccccc3)CC2)c(C)c1	i	i	-9	i	i
NCCSc1c(-c2ccc(Cl)cc2)[nH]c2ccccc12	-7.3*	i	-22	i	i
N#CC1=C(N)NC(SCC(=O)Nc2ccc(Br)cc2)=C(C#N)C12CCCCC2	i	9*	-14	i	i
N#CC1=C(SCC(=O)c2cc3ccccc3oc2=O)NC(=O)C(C#N)C12CCCC2 (stereo unspecified)	i	7*	-11	i	i
Cc1nc2c(C(=O)NCCC(C)C)c[nH]n2c(=O)c1Cc1ccccc1F	i	6*	-10	i	i
CC(NC(=O)c1cccc(Cn2cc([N+](=O)[O-])cn2)c1)c1ccc(C(C)(C)C)cc1 (stereo unspecified)	-7.6*	i	-4	i	i
CC(C)(C)c1ccc(NC(=O)C(=O)C2C(=O)Nc3ccccc32)cc1 (stereo unspecified)	i	i	5.7*	i	i
O=[N+]([O-])c1ccc(/C([O-])=C(/C(=S)NCc2ccco2)[n+]2ccccc2)cc1	i	i	-8	i	8*
Cc1ccccc1NC1=C/C(=N\S(=O)(=O)c2ccc(C(=O)O)cc2)c2ccccc2C1=O	i	i	6.1*	i	i
COC(=O)C1=CN(Cc2ccc(OC)cc2)C=C(C(=O)OC)C1c1cccs1	-6.7*	i	-9	i	i
Cc1cc(N/N=C/c2cccc([N+](=O)[O-])c2)nc(-n2nc(C)cc2C)n1	i	i	-4	i	i
CC(=O)NC12CC3CC(C1)CC(C(=O)Oc1ccc(N(C)S(=O)(=O)c4cc(C)ccc4C)cc1)(C3)C2	i	6*	-8	i	i
Cc1ccc(C)c(NC(=S)NNC(=O)c2csc3c2CCCC3)c1	i	i	-5	i	11*
C=CCn1cnc2scc(-c3ccc(OC)cc3)c2c1=O	i	i	-10	i	i
Cc1ccnc2nc(C(=O)OCC(=O)N(Cc3ccccc3)C(C)(C)C)nn12	·	·	·	i	·
C/C(=N\NC(=S)NC(C)C)c1ccccc1	i	i	-12	i	i
